Experiments:
[1] = test system: Nucleic Acid; experiment: Apparent binding constant (Kapp) for calf thymus DNA was measured by competition with ethidium bromide; type: nucleic-acid assay; details: Bos taurus
Outline: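 Calf thymus DNA binding measured by ethidium bromide competition in 0.2 M Tris-HCl buffer, pH 7.40. Apparent binding constants were derived from Scatchard plots.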

[2] = test system: Escherichia coli; experiment: Compound was evaluated for the effective dose, as compared to controls against Escherichia coli BL 101; type: functional; details: read-out: ED50 (the source's name)
Outline: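 Bacteriostatic test on E. coli BL 101, a quaternary-ammonium-sensitive strain, and on Salmonella typhimurium TA 98. Inocula from master plates were grown overnight at 37 °C and diluted 1000-fold in the same medium. Cultures were shaken at 37 °C, with drugs added after 2 h of growth at graded concentrations. Growth was followed by turbidity at 650 nm. ED50 is the dose halving growth rate versus controls, from a regression of % inhibition on log dose.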

[3] = test system: L1210; experiment: Dose that reduces the L1210 leukemia cell growth in vitro by 50% after 48 hr as compared to controls; type: functional; details: Mus musculus, L1210, 48 h; read-out: ID50 (the source's name)
Outline: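 L1210 leukemia cells were grown in vitro with graded drug doses for 48 h. ID50 is the dose that reduces cell growth by 50% versus controls, read from a regression line of % growth inhibition against log dose. 50% inhibition corresponds to a twofold increase in generation time.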

[4] = test system: Mus musculus; experiment: Percent Increase in life span (ILS) over controls (10e5 L1210 leukemia cells) at LD0/2 by ip administration of the drug into mouse (single injection 2 hr after cell grafting); type: functional
Outline: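 DBA/2 mice were inoculated with 10⁵ L1210 cells and then given one intraperitoneal dose at LD0/2, the LD0 being the highest nonlethal single ip dose. Life span was compared with untreated controls as ILS = (T − C)/C × 100. ILS > 25% was counted as a significant antitumor effect.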

[5] = test system: Mus musculus; experiment: Compound tested in vivo for highest […] administered intraperitoneally that reduces the L1210 leukemia cell growth; type: functional
Outline: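 Highest nonlethal dose (LD0) found for each compound after one intraperitoneal injection into DBA/2 mice.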

[6] = test system: Salmonella typhimurium; experiment: Compound was evaluated for the effective dose, as compared to controls against Salmonella typhimurium TA98; details: read-out: ED50 (the source's name)

SMILES	K app [1]	EC50 [2]	IC50 [3]	ILS [4]	LD0 [5]	EC50 [6]
Cc1c2cc[n+](C)cc2c(C)c2c1[nH]c1ccc(O)cc12 [ELLIPTINIUM]	1.3e+06 M⁻¹	3.55 µM	0.05 µM	53	5 mg/kg	–
C/C(=N\c1c(O)ccc2[nH]c3c(C)c4cc[n+](C)cc4c(C)c3c12)C(=O)O	470000 M⁻¹	1.95 µM	0.2 µM	23	20 mg/kg	50.3 µM
Cc1c2cc[n+](C)cc2c(C)c2c1[nH]c1ccccc12	230000 M⁻¹	–	–	22	12.5 mg/kg	–
Cc1c2cc[n+](C)cc2c(C)c2c1[nH]c1ccc(O)c(/N=C/C(=O)O)c12	80000 M⁻¹	3.15 µM	0.54 µM	0	20 mg/kg	100 µM
Cc1c2cc[n+](C)cc2c(C)c2c1[nH]c1ccc(O)c(/N=C(/C(=O)O)C(C)C)c12	210000 M⁻¹	0.18 µM	0.31 µM	31.5	15 mg/kg	1.65 µM
Cc1c2cc[n+](C)cc2c(C)c2c1[nH]c1ccc(O)c(/N=C(\CC(C)C)C(=O)O)c12	260000 M⁻¹	0.76 µM	0.28 µM	35	10 mg/kg	2.35 µM
